ChEMBL document CHEMBL1125613, “Synthesis, receptor binding, and tissue distribution of 7 alpha- and 11 beta-substituted (17 alpha,20E)- and (17 alpha,20Z)-21-[125I]iodo-19-norpregna-1,3,5(10),20-tetraene-3,17-diols” (J Med Chem, 1991)

Organism: Rattus norvegicus
Test: Biodistribution studied in the adrenals of immature Fischer female rats at 5 hour
Assay type: ADME, organism-based, Adrenal gland
Settings: in vivo
Summary of the method: (§1)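 Immature female Fischer rats (24 days old, 55–60 g), unanesthetized in retention cages, given 3 μCi (111 kBq) nca 125I-labeled steroid in 200 μL via lateral tail vein. Vehicle was 9% ethanol in saline with 1% Tween-80, filtered 0.22 μm. Killed at 5 h under ether; tissues KCl-washed, blotted, weighed, gamma-counted; % ID/g, average of 4–5 rats, % CV.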
In the case of C[C@@H]1Cc2cc(O)ccc2[C@H]2CC[C@@]3(C)[C@@H](CC[C@@]3(O)/C=C\[125I])[C@H]12, the Concentration is reported as 0.88%.

The molecules below were run against Estrogen receptor (Mus musculus) (UniProt O08537+P19785) (assay: Relative binding affinity for murine cytoplasmic estrogen receptor as displacement of [3H]estradiol). Settings: not given.
Sequence of Estrogen receptor (Mus musculus) (O08537 whole entry, looked up): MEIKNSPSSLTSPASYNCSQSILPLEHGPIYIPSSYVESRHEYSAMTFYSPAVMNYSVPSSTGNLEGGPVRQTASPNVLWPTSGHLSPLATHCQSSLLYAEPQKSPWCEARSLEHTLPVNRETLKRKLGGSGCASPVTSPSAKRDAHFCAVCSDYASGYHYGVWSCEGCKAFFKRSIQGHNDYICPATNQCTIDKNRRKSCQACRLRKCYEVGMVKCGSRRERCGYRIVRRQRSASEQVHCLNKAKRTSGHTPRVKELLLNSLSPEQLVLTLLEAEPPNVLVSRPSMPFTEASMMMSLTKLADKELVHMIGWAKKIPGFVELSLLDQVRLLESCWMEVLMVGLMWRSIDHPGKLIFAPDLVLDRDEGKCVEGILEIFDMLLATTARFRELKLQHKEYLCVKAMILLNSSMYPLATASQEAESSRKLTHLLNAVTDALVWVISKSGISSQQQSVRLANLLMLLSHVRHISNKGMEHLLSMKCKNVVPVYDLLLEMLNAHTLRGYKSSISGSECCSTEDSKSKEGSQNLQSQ
Sequence of Estrogen receptor (Mus musculus) (P19785 whole entry, looked up): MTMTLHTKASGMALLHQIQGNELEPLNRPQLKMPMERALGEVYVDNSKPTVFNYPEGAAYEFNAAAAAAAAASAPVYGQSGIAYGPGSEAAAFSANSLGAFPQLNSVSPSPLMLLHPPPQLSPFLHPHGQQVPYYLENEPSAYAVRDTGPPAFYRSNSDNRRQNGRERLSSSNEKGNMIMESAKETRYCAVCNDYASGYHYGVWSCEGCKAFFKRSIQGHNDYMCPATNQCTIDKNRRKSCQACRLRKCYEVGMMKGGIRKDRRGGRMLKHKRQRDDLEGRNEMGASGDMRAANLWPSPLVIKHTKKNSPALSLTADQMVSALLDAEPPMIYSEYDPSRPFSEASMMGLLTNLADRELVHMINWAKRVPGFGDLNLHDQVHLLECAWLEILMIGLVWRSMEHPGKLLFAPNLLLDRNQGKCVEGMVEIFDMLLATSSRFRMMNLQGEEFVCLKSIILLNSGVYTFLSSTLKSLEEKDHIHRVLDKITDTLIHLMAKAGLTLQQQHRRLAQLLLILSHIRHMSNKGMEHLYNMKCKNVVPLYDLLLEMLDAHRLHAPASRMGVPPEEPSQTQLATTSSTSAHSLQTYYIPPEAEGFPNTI
Assay type: protein assay
Summary of the method: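 Murine uterine cytoplasmic extract incubated 18 h at 0–4 °C with 20 nM [3H]estradiol, with or without competitor at 2 nM to 20 μM. Concentration for 50% competition of specific binding was read from the curve. RBA = 100 × ratio of estradiol to competitor concentration at 50% competition. Mean of three experiments.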
Molecule CCO[C@H]1C[C@@]2(C)[C@@H](CC[C@@]2(O)/C=C/I)[C@@H]2CCc3cc(O)ccc3[C@H]21 has a relative binding affinity (RBA) of 21.6. Work on C[C@]12CC[C@@H]3c4ccc(O)cc4CC[C@H]3[C@@H]1CC[C@@]2(O)/C=C/I yielded a relative binding affinity (RBA) of 32.8. Molecule C=C[C@]1(O)CC[C@H]2[C@@H]3CCc4cc(O)ccc4[C@H]3[C@@H](OC)C[C@@]21C has a relative binding affinity (RBA) of 13.5. Molecule C[C@@H]1Cc2cc(O)ccc2[C@H]2CC[C@@]3(C)[C@@H](CC[C@@]3(O)/C=C/I)[C@H]12 has a relative binding affinity (RBA) of 43.2. For CO[C@H]1C[C@@]2(C)[C@@H](CC[C@@]2(O)/C=C/I)[C@@H]2CCc3cc(O)ccc3[C@H]21, the relative binding affinity (RBA) was 27.7. C[C@@H]1Cc2cc(O)ccc2[C@H]2CC[C@@]3(C)[C@@H](CC[C@@]3(O)/C=C\I)[C@H]12 gave a relative binding affinity (RBA) of 44.9. C=C[C@]1(O)CC[C@H]2[C@@H]3[C@H](C)Cc4cc(O)ccc4[C@H]3CC[C@@]21C showed a relative binding affinity (RBA) of 58.1. Molecule CO[C@H]1C[C@@]2(C)[C@@H](CC[C@@]2(O)/C=C\I)[C@@H]2CCc3cc(O)ccc3[C@H]21 has a relative binding affinity (RBA) of 32. C#C[C@]1(O)CC[C@H]2[C@@H]3CCc4cc(O)ccc4[C@H]3[C@@H](OCC)C[C@@]21C showed a relative binding affinity (RBA) of 21. C#C[C@]1(O)CC[C@H]2[C@@H]3CCc4cc(O)ccc4[C@H]3[C@@H](OC)C[C@@]21C was tested, and the relative binding affinity (RBA) was 15.3. C#C[C@]1(O)CC[C@H]2[C@@H]3[C@H](C)Cc4cc(O)ccc4[C@H]3CC[C@@]21C gave a relative binding affinity (RBA) of 73.1. C[C@]12CC[C@@H]3c4ccc(O)cc4CC[C@H]3[C@@H]1CC[C@@]2(O)/C=C\I gave a relative binding affinity (RBA) of 46.7. Work on CCO[C@H]1C[C@@]2(C)[C@@H](CC[C@@]2(O)/C=C\I)[C@@H]2CCc3cc(O)ccc3[C@H]21 yielded a relative binding affinity (RBA) of 30.8.

Organism: Rattus norvegicus
Test: Biodistribution studied in the ovaries of immature Fischer female rats at 5 hour
Assay type: ADME, organism-based, Female gonad
Settings: in vivo
Summary of the method: as §1
C[C@@H]1Cc2cc(O)ccc2[C@H]2CC[C@@]3(C)[C@@H](CC[C@@]3(O)/C=C/[125I])[C@H]12 showed a Concentration of 2.91%.
